Measurements as given in ChEMBL document CHEMBL4330096, “Discovery of potent and selective 5-azaindazole inhibitors of leucine-rich repeat kinase 2 (LRRK2) - Part 1” (Bioorg Med Chem Lett, 2019).

How the values were obtained:
[1] = target: Aurora kinase B (Homo sapiens) (UniProt Q96GD4); experiment: Inhibition of Aurora B (unknown origin) at 1 uM relative to control
Procedure, shortened: (§1)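 Single-point screen of each compound against a panel of 59 protein kinases, at 1 or 10 μM. The panel data are also summarised as a rescaled geometric mean selectivity score.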

[2] = target: T1, Serine/threonine-protein kinase BRSK2 (Homo sapiens) (UniProt Q8IWQ3); experiment: Inhibition of BRSK2 (unknown origin) at 1 uM relative to control; procedure, shortened: as §1
T1 sequence (whole entry): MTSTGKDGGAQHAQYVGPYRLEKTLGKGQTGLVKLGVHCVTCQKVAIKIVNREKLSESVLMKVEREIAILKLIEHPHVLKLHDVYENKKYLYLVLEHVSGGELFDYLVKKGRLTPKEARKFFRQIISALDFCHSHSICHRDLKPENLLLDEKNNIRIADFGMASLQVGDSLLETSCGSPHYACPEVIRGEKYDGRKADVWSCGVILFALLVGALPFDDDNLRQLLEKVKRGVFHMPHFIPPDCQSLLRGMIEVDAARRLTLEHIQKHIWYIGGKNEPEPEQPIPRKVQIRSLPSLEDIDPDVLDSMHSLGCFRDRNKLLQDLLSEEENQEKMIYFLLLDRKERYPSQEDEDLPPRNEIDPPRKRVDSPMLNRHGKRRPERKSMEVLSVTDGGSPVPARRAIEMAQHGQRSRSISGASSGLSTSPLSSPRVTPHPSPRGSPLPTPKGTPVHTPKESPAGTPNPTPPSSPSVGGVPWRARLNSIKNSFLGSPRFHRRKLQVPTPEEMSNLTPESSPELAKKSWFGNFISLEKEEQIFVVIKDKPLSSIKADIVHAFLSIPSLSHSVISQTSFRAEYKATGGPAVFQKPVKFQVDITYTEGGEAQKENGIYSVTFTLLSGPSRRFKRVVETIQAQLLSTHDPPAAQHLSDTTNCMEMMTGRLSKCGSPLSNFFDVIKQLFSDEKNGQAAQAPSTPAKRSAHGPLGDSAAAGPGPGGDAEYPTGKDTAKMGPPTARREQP

[3] = target: Tyrosine-protein kinase BTK (Homo sapiens) (UniProt Q06187); experiment: Inhibition of BTK (unknown origin) at 1 uM relative to control; procedure, shortened: as §1
[4] = target: Casein kinase I (Homo sapiens) (UniProt Q9HCP0+P78368+P48730+P49674+P48729); experiment: Inhibition of CK1 (unknown origin) at 1 uM relative to control; format: protein assay; procedure, shortened: as §1
[5] = target: Mitogen-activated protein kinase 1 (Homo sapiens) (UniProt P28482); experiment: Inhibition of ERK2 (unknown origin) at 1 uM relative to control; procedure, shortened: as §1
[6] = target: Fibroblast growth factor receptor 1 (Homo sapiens) (UniProt P11362); experiment: Inhibition of FGFR1 (unknown origin) at 1 uM relative to control; procedure, shortened: as §1
Sequence of Fibroblast growth factor receptor 1 (Homo sapiens) (P11362 22-822 limits assumed): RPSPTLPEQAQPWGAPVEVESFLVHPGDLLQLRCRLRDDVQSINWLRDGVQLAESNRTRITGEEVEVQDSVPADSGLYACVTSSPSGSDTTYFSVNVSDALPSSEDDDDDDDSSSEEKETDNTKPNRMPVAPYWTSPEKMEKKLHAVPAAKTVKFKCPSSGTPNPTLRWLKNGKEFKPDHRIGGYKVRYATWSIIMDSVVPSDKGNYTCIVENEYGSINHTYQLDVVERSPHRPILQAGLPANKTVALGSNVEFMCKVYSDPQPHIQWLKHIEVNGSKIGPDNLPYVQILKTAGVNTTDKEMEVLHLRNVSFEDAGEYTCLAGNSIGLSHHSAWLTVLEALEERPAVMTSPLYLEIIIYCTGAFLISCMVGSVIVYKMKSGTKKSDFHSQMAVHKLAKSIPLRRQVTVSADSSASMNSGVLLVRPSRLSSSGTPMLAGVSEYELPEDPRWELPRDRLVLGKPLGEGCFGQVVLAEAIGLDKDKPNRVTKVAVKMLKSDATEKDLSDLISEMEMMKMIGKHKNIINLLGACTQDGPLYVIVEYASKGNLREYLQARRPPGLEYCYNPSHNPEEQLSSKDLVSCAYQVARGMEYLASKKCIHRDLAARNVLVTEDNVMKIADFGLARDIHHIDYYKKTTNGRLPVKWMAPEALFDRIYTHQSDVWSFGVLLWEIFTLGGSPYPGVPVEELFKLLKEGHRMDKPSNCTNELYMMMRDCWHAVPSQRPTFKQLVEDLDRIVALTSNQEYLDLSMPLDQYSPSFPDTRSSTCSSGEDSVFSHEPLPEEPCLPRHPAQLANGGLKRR

[7] = target: Dual specificity mitogen-activated protein kinase kinase 1 (Homo sapiens) (UniProt Q02750); experiment: Inhibition of MKK1 (unknown origin) at 1 uM relative to control
Sequence of Dual specificity mitogen-activated protein kinase kinase 1 (Homo sapiens) (Q02750 whole entry): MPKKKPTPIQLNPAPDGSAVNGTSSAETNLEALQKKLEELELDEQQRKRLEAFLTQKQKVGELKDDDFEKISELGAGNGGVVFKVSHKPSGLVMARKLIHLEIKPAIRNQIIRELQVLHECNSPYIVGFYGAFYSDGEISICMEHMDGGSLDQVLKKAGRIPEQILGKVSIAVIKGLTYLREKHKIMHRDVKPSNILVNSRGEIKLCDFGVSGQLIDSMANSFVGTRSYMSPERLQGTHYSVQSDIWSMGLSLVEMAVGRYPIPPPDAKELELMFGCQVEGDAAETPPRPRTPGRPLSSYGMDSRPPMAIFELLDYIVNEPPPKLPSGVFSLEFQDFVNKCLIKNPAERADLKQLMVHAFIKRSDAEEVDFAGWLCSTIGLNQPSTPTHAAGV
Procedure, shortened: (§2)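 Single-concentration screen of each compound against a 59-protein-kinase panel, run at 10 µM or 1 µM. Activity relative to control is shown as a heat map across the panel.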

[8] = target: T2, Serine/threonine-protein kinase Nek2 (Homo sapiens) (UniProt P51955); experiment: Inhibition of NEK2a (unknown origin) at 1 uM relative to control; procedure, shortened: as §2
T2 sequence (whole entry): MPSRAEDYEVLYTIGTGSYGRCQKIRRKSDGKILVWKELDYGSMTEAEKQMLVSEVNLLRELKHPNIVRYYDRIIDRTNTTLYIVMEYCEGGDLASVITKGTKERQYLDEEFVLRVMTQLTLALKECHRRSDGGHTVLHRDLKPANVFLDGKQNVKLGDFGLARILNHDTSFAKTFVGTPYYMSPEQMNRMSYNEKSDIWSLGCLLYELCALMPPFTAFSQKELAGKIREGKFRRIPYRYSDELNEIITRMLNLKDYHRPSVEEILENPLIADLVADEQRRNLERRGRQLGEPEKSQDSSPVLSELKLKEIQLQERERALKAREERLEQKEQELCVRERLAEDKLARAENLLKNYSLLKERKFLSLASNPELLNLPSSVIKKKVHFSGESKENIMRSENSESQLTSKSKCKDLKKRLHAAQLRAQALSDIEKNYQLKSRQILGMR

[9] = target: Mitogen-activated protein kinase 14 (Homo sapiens) (UniProt Q16539); experiment: Inhibition of p38a MAPK (unknown origin) at 1 uM relative to control
Sequence of Mitogen-activated protein kinase 14 (Homo sapiens) (Q16539 whole entry): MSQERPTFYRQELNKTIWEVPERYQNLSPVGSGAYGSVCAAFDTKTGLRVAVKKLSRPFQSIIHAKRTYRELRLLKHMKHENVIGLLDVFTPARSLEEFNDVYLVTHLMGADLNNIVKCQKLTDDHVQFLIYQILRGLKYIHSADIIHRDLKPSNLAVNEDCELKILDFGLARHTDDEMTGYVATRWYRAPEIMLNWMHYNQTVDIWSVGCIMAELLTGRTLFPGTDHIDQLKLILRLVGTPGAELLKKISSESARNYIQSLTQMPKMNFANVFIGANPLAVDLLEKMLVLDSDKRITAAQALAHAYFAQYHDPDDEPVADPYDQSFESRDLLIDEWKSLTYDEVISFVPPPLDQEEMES
Procedure, shortened: (§3)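 Single-concentration screen across a panel of 59 protein kinases, with each compound tested at one fixed concentration. The read-out is residual kinase activity relative to control. Panel results are also condensed into a rescaled geometric mean (RGM) selectivity score.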

[10] = target: Serine/threonine-protein kinase pim-1 (Homo sapiens) (UniProt P11309); experiment: Inhibition of PIM1 (unknown origin) at 1 uM relative to control; procedure, shortened: as §2
[11] = target: RAC-alpha serine/threonine-protein kinase (Homo sapiens) (UniProt P31749); experiment: Inhibition of PKBa (unknown origin) at 1 uM relative to control; procedure, shortened: as §2
[12] = target: RAC-beta serine/threonine-protein kinase (Homo sapiens) (UniProt P31751); experiment: Inhibition of PKBb (unknown origin) at 1 uM relative to control; procedure, shortened: as §2
[13] = target: Serine/threonine-protein kinase N2 (Homo sapiens) (UniProt Q16513); experiment: Inhibition of PRK2 (unknown origin) at 1 uM relative to control; procedure, shortened: as §2
Sequence of Serine/threonine-protein kinase N2 (Homo sapiens) (Q16513 whole entry, looked up): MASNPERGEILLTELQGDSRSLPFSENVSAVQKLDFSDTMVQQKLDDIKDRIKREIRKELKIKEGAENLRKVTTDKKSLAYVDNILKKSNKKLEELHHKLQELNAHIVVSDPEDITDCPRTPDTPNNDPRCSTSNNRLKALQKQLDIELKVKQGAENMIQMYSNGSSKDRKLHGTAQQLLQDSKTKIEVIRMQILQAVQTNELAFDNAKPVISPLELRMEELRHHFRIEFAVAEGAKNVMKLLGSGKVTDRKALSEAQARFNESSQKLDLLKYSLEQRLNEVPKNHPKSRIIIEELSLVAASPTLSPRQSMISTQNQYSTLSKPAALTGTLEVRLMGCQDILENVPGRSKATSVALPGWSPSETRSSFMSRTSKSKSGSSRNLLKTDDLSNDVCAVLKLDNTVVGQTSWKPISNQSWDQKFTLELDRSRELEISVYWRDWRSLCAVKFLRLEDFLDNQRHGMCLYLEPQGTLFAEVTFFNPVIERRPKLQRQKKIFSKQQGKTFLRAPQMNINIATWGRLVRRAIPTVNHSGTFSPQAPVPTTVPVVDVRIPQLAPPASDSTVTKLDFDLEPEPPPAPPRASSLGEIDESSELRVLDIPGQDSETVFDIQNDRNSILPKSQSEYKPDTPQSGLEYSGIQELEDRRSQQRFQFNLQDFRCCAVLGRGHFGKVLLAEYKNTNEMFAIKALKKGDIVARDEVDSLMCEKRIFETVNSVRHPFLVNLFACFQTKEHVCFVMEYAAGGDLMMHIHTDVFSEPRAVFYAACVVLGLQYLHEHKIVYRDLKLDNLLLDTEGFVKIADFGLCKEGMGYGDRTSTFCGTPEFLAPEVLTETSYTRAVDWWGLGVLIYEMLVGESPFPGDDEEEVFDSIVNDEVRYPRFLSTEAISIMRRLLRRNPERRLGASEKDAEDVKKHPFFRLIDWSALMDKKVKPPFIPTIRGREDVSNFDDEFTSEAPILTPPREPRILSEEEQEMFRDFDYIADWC

[14] = target: Ribosomal protein S6 kinase alpha-1 (Homo sapiens) (UniProt Q15418); experiment: Inhibition of RSK1 (unknown origin) at 1 uM relative to control; procedure, shortened: as §2
Sequence of Ribosomal protein S6 kinase alpha-1 (Homo sapiens) (Q15418 whole entry): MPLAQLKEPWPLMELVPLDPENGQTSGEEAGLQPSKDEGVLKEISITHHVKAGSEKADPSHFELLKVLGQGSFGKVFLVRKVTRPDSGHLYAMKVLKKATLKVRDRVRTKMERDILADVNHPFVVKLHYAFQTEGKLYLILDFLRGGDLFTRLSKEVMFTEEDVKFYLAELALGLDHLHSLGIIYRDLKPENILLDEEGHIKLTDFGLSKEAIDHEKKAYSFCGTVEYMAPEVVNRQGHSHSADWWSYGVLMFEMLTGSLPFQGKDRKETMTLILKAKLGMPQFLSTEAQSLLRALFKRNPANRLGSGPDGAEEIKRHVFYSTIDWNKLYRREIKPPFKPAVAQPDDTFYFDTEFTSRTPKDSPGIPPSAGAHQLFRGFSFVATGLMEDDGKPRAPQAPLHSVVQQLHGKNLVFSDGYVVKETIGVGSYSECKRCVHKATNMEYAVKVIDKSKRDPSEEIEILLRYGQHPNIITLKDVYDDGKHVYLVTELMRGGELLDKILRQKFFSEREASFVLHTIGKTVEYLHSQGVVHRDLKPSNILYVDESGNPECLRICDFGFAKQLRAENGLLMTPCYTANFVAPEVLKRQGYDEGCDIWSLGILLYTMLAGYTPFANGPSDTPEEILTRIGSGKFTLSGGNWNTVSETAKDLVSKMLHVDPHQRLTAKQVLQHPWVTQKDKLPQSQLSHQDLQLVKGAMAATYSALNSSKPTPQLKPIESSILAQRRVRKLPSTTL

[15] = target: Ribosomal protein S6 kinase alpha-3 (Homo sapiens) (UniProt P51812); experiment: Inhibition of RSK2 (unknown origin) at 1 uM relative to control; procedure, shortened: as §3
Sequence of Ribosomal protein S6 kinase alpha-3 (Homo sapiens) (P51812 whole entry): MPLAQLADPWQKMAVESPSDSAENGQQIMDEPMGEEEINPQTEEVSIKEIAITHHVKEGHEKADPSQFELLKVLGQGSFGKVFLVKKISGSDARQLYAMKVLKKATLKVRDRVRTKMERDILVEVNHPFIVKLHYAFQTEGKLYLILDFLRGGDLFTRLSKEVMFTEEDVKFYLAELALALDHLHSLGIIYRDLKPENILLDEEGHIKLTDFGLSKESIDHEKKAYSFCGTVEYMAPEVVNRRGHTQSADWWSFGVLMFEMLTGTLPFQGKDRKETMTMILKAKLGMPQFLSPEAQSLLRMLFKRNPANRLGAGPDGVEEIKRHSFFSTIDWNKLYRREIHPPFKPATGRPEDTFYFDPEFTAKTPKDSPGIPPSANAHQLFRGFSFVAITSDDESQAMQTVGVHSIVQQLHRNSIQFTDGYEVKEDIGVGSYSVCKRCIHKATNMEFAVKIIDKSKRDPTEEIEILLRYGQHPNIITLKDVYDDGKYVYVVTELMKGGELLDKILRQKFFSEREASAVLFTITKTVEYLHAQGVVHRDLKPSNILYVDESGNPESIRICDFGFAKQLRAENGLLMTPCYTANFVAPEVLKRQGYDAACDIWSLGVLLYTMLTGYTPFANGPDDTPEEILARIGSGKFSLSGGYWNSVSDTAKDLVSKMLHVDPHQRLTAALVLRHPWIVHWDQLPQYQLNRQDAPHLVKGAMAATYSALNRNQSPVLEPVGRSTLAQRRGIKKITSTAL

[16] = target: T3, Serine/threonine-protein kinase Sgk1 (Homo sapiens) (UniProt O00141); experiment: Inhibition of SGK1 (unknown origin) at 1 uM relative to control; procedure, shortened: as §3
T3 sequence (whole entry): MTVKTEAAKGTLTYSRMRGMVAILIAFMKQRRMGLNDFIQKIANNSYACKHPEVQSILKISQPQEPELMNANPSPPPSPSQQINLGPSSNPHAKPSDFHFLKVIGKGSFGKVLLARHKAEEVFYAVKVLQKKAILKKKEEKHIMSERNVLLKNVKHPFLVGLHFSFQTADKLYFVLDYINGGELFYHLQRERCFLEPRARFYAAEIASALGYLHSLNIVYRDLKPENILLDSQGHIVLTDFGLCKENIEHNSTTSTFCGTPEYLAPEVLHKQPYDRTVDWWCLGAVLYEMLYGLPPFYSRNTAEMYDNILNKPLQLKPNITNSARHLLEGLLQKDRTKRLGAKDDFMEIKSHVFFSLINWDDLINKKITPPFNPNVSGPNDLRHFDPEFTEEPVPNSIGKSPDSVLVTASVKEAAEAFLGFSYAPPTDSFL

[17] = target: SRSF protein kinase 1 (Homo sapiens) (UniProt Q96SB4); experiment: Inhibition of SRPK1 (unknown origin) at 1 uM relative to control; procedure, shortened: as §3
Sequence of SRSF protein kinase 1 (Homo sapiens) (Q96SB4 whole entry): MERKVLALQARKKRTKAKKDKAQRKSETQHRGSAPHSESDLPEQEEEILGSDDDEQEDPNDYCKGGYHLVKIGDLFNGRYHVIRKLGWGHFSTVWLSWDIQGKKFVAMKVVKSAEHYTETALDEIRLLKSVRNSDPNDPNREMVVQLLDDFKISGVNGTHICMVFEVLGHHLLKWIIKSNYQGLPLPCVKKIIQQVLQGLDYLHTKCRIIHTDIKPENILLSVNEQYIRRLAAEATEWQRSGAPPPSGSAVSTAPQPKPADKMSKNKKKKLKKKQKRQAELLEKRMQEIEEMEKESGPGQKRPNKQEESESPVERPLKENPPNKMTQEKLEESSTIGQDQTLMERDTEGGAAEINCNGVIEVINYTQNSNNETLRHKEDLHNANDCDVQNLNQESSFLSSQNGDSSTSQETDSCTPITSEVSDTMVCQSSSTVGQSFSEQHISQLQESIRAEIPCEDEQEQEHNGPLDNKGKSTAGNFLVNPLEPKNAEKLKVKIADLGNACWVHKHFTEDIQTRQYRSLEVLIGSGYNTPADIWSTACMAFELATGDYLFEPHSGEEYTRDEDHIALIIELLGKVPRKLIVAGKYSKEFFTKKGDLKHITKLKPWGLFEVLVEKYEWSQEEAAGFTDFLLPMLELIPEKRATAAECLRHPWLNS

[18] = target: Tyrosine-protein kinase Yes (Homo sapiens) (UniProt P07947); experiment: Inhibition of YES1 (unknown origin) at 1 uM relative to control; procedure, shortened: as §3

Sequence of Aurora kinase B (Homo sapiens) (Q96GD4 whole entry): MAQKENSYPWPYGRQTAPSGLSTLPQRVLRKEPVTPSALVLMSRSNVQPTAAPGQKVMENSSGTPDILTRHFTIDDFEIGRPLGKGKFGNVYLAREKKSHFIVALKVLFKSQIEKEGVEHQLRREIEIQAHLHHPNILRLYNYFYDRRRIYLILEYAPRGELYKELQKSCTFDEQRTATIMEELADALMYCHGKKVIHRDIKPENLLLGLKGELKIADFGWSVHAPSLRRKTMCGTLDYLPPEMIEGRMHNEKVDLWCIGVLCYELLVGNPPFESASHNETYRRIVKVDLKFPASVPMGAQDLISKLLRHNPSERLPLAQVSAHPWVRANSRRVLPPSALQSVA

Structure (SMILES) | inhibition [1] [%] | inhibition [2] [%] | inhibition [3] [%] | inhibition [4] [%] | inhibition [5] [%] | inhibition [6] [%] | inhibition [7] [%] | inhibition [8] [%] | inhibition [9] [%] | inhibition [10] [%] | inhibition [11] [%] | inhibition [12] [%] | inhibition [13] [%] | inhibition [14] [%] | inhibition [15] [%] | inhibition [16] [%] | inhibition [17] [%] | inhibition [18] [%]
CC(C)n1cc(-c2n[nH]c3ccnc(OC4CCOCC4)c23)cn1 | 38 | 19 | 39 | 0 | 49 | 56 | 57 | 8 | 0 | 77 | 0 | 27 | 24 | 62 | 58 | 12 | 0 | 0
c1cc(-c2n[nH]c3ccnc(OC4CCOCC4)c23)cc(N2CCOCC2)n1 | 0 | 0 | 51 | 0 | 51 | 4 | 7 | 0 | 0 | 34 | 0 | 0 | 0 | 3 | 0 | 0 | 0 | 9
